Source: ChEMBL document CHEMBL1165965, “Synthesis and structure-activity relationships of 1,2,3,4-tetrahydropyrido[2,3-b]pyrazines as potent and selective inhibitors of the anaplastic lymphoma kinase” (Bioorg Med Chem, 2010)

Assays:
[1] = biological target: T1, Serine/threonine-protein kinase STK11 (Homo sapiens) (UniProt Q15831); assay: Inhibition of LKB1 at 1 uM
T1 sequence (whole entry): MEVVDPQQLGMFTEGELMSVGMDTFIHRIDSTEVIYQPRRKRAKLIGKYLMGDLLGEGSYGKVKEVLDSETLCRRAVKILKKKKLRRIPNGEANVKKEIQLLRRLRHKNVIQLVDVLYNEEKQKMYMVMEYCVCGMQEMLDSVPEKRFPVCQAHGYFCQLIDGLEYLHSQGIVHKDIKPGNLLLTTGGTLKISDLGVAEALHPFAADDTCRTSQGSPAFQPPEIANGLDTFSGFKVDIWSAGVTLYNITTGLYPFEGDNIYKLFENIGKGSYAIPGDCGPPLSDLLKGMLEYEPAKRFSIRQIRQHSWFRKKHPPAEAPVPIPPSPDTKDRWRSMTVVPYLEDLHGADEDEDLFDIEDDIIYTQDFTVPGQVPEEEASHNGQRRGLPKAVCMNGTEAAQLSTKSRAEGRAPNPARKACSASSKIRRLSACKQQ
In short: (§1)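 Single-concentration screen on the Ambit KINOMEscan platform, run against a panel of 250–400 kinases. Per-kinase inhibition was also summarized as S(90), the fraction of kinases inhibited by more than 90%.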

[2] = biological target: T2, MAP/microtubule affinity-regulating kinase 4 (Homo sapiens) (UniProt Q96L34); assay: Inhibition of MARK4 at 1 uM
T2 sequence (whole entry): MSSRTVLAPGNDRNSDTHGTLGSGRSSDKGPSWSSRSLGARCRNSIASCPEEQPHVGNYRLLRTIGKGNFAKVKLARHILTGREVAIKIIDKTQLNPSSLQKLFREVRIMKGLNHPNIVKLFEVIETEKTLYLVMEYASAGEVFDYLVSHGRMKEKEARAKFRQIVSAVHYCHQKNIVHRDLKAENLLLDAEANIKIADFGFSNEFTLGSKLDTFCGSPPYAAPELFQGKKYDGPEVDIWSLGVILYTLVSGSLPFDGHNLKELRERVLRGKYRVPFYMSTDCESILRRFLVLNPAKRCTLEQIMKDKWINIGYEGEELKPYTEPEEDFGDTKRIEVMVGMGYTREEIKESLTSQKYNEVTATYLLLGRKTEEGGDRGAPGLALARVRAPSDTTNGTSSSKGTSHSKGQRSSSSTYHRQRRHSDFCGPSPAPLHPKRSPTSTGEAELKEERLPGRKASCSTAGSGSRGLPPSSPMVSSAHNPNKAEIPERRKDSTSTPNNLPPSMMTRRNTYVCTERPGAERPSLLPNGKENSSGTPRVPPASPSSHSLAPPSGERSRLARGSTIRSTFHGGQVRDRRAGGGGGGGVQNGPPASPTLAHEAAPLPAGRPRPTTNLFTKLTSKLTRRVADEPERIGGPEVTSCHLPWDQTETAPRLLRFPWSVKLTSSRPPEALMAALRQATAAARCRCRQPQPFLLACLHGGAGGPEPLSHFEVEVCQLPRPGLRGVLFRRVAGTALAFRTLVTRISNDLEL
In short: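 Kinase-panel screen using KINOMEscan technology, with 250–400 kinases per panel. Each compound was tested at a single concentration, and inhibition of each kinase was recorded. Selectivity was summarised as S(90), the fraction of kinases inhibited by more than 90%.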

[3] = biological target: Dual specificity mitogen-activated protein kinase kinase 2 (Homo sapiens) (UniProt P36507); assay: Inhibition of MEK2 at 1 uM
Chain of Dual specificity mitogen-activated protein kinase kinase 2 (Homo sapiens) (P36507 whole entry): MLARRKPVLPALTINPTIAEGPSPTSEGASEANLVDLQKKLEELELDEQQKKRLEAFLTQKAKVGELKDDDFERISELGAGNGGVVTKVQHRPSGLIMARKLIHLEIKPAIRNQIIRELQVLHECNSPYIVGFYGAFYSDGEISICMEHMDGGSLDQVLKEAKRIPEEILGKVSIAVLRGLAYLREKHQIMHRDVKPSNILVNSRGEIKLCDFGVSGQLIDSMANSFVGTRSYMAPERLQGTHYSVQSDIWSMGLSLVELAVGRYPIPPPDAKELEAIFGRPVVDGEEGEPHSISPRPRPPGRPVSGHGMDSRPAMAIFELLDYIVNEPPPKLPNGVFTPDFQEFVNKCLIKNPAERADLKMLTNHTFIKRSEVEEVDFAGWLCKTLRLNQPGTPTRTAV

[4] = biological target: Serine/threonine-protein kinase 38 (Homo sapiens) (UniProt Q15208); assay: Inhibition of NDR1 at 1 uM
Chain of Serine/threonine-protein kinase 38 (Homo sapiens) (Q15208 2-465 limits assumed): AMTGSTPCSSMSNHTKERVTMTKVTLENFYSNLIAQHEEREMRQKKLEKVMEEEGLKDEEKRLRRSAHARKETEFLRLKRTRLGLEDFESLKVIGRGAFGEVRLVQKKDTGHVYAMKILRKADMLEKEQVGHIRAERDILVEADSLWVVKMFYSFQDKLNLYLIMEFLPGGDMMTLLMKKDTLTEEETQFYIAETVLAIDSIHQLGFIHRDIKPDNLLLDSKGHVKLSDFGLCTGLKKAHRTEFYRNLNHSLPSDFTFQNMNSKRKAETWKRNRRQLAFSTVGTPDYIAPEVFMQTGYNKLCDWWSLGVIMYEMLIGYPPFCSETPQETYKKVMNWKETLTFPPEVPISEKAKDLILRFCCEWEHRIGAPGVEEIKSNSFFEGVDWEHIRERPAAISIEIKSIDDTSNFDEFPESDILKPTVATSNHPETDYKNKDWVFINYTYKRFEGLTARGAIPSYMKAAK

[5] = biological target: T3, cGMP-dependent protein kinase 2 (Homo sapiens) (UniProt Q13237); assay: Inhibition of PRKG2 at 1 uM
T3 sequence (whole entry): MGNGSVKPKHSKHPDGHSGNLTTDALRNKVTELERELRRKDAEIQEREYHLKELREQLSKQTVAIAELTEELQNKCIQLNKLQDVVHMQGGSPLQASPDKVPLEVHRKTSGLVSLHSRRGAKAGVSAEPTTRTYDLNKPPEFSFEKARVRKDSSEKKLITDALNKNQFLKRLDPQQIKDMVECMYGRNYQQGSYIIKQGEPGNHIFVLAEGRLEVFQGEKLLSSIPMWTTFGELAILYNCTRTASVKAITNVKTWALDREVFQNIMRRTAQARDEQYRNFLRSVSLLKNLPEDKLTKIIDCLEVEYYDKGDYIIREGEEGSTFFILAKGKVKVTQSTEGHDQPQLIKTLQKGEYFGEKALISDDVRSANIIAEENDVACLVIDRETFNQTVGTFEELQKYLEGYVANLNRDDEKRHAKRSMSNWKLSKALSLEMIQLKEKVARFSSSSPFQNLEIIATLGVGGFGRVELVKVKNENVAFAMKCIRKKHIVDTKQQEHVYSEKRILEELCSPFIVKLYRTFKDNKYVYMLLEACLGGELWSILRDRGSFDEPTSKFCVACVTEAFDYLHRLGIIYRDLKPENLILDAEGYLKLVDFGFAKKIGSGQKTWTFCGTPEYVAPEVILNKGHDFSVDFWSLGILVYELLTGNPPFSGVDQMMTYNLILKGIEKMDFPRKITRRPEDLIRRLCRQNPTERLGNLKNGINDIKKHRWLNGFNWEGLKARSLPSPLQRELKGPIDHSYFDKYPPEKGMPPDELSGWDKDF

[6] = biological target: Tyrosine-protein kinase Yes (Homo sapiens) (UniProt P07947); assay: Inhibition of YES at 1 uM
Chain of Tyrosine-protein kinase Yes (Homo sapiens) (P07947 2-543 limits assumed): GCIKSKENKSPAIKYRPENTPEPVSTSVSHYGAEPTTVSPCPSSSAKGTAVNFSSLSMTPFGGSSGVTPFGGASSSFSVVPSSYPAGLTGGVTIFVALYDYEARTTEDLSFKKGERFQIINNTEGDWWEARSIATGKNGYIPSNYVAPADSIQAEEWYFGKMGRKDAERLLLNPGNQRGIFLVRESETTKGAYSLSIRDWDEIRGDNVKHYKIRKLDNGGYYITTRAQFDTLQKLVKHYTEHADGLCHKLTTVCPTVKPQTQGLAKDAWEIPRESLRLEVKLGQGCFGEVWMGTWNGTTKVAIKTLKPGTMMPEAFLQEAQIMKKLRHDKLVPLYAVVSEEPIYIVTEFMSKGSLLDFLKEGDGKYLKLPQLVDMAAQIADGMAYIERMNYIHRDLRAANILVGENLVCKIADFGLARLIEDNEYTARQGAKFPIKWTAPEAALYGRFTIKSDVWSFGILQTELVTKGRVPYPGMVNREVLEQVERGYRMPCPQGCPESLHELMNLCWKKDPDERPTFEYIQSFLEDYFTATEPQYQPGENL

[7] = biological target: Calcium/calmodulin-dependent protein kinase type 1D (Homo sapiens) (UniProt Q8IU85); assay: Inhibition of CAMK1D at 1 uM
Chain of Calcium/calmodulin-dependent protein kinase type 1D (Homo sapiens) (Q8IU85 whole entry, looked up): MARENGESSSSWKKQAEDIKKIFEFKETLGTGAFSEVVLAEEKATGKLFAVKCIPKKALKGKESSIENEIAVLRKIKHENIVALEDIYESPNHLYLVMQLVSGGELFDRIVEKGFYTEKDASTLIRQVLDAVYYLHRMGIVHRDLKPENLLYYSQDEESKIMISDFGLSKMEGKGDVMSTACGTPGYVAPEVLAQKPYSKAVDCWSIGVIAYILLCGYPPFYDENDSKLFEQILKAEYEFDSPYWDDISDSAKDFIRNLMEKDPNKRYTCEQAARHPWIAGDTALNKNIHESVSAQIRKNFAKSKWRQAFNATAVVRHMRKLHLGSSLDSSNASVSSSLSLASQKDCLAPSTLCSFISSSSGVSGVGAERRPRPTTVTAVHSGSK
In short: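 Ambit KINOMEscan screen at a single concentration across a 250–400 kinase panel, recorded as percent inhibition. Selectivity was expressed as S(90), the fraction of kinases inhibited >90%.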

[8] = biological target: Vascular endothelial growth factor receptor 3 (Homo sapiens) (UniProt P35916); assay: Inhibition of FLT4 at 1 uM; in short: as §1
Chain of Vascular endothelial growth factor receptor 3 (Homo sapiens) (P35916 whole entry): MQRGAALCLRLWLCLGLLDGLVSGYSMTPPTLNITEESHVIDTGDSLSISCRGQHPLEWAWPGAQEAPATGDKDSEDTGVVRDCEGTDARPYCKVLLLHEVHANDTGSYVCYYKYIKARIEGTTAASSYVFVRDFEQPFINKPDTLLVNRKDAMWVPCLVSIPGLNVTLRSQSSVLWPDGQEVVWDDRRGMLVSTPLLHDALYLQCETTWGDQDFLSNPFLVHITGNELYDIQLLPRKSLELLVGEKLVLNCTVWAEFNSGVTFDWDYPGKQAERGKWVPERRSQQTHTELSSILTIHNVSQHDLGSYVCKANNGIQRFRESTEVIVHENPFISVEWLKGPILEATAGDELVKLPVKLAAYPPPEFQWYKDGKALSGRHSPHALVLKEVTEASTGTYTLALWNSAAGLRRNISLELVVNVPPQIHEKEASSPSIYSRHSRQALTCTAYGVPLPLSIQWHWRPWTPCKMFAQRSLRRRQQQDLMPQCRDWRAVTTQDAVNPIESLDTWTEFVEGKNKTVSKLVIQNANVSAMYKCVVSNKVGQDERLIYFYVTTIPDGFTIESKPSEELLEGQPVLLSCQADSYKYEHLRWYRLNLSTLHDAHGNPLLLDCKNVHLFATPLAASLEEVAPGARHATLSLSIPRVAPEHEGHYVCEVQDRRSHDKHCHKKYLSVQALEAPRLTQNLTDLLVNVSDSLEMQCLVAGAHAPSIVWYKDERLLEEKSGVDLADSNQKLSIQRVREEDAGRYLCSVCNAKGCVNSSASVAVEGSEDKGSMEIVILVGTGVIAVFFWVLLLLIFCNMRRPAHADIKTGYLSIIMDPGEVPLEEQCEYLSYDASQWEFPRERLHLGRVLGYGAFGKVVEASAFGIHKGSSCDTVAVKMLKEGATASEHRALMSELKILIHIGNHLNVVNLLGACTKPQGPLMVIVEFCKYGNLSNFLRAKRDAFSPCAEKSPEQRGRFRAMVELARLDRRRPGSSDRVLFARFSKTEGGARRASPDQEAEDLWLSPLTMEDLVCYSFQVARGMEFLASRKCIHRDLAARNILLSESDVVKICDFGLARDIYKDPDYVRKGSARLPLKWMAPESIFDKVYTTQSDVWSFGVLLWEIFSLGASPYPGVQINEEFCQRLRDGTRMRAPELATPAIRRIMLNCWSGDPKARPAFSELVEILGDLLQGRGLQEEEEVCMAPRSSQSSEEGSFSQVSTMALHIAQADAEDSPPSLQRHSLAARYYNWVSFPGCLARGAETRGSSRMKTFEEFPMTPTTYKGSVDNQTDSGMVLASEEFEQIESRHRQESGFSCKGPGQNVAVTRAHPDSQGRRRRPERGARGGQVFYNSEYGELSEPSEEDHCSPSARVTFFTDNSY

Structure (SMILES)	inhibition [1] [%]	inhibition [2] [%]	inhibition [3] [%]	inhibition [4] [%]	inhibition [5] [%]	inhibition [6] [%]	inhibition [7] [%]	inhibition [8] [%]
CN1CCN(c2ccc(-c3cnc4c(c3)N(Cc3cc(Cl)ccc3C(F)(F)F)CCN4)cn2)CC1	< 50	< 50	< 50	< 50	< 50	< 50	< 50	< 50
FC(F)(F)c1ccc(Cl)cc1CN1CCNc2ncc(-c3ccnc(N4CCNCC4)c3)cc21	< 50	< 50	< 50	< 50	< 50	< 50	< 50	< 50
CC(=O)N1CCN(c2cc(-c3cnc4c(c3)N(Cc3cc(Cl)ccc3C(F)(F)F)CCN4)ccn2)CC1	< 50	< 50	< 50	< 50	< 50	< 50	< 50	< 50
CN1CCN(c2ccc(-c3cnc4c(c3)N(Cc3cc(F)ccc3F)CCN4)cn2)CC1	< 50	< 50	< 50	< 50	< 50	< 50	< 50	< 50
CN1CCN(c2ccc(-c3cnc4c(c3)N(Cc3c(F)ccc(F)c3Cl)CCN4)cn2)CC1	< 50	< 50	< 50	< 50	< 50	< 50	< 50	< 50
CN1CCN(c2ccc(-c3cnc4c(c3)N(Cc3cc(Cl)ccc3Cl)CCN4)cn2)CC1	< 50	< 50	< 50	< 50	< 50	< 50	< 50	< 50

The next lines start with the values.

inhibition [1] [%]	inhibition [2] [%]	inhibition [3] [%]	inhibition [4] [%]	inhibition [5] [%]	inhibition [6] [%]	inhibition [7] [%]	inhibition [8] [%]	Structure (SMILES)
< 50	< 50	–	–	< 50	< 50	< 50	< 50	O=C(O)c1ccc(-c2cnc3c(c2)N(Cc2cc(Cl)ccc2C(F)(F)F)CCN3)cc1
< 50	< 50	–	–	< 50	< 50	< 50	84.5	O=C(c1ccc(-c2cnc3c(c2)N(Cc2cc(Cl)ccc2C(F)(F)F)CCN3)cc1)N1CCC(N2CCCC2)CC1
< 50	< 50	–	–	< 50	< 50	< 50	< 50	COC1CCN(C(=O)c2ccc(-c3cnc4c(c3)N(Cc3cc(Cl)ccc3C(F)(F)F)CCN4)cc2)CC1
< 50	< 50	–	–	< 50	< 50	< 50	< 50	O=C(c1ccc(-c2cnc3c(c2)N(Cc2cc(Cl)ccc2C(F)(F)F)CCN3)cc1)N1CCCCC1
